# Experiments:
# CDK2 = CDK2 (Homo sapiens, UniProt P24941); assay: SelectScreen Kinase Profiling, CDK2; assay type: biochemical
# Method in brief: (§1)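 Kinases were run in a commercial kinase profiling service. Single-point tests used 1 μM test compound at the ATP concentration specified per kinase. IC50 curves started at 20 μM, followed by 10 subsequent […] dilution steps.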
# MC38 tumors = assay: In vivo efficacy, MC-38 murine syngeneic colon adenocarcinoma model; parameters: species or system mouse; conditions: BI-1347 10 mg/kg daily oral; anti-PD-1 10 mg/kg i.p. twice weekly
# Method in brief: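 Female C57BL/6N mice were implanted subcutaneously with 100 thousand MC38 cells and randomized by body weight on day 3, 5 mice per group. The anti-PD-1 was rat IgG2a anti-mouse PD-1 (RMP1–14). Readouts were response and TGI at day 20 and complete responses at study end. Groups were compared by one-tailed, non-adjusted Mann Whitney test.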
# CDK19 = CDK19 (Homo sapiens, UniProt Q9BWU1); assay: SelectScreen Kinase Profiling, CDK19; assay type: biochemical
# Method in brief: as §1
# EMT6 tumors = assay: In vivo efficacy, EMT6 murine mammary carcinoma model; parameters: species or system mouse; conditions: BI-1347 monotherapy
# CDK6 = CDK6 (Homo sapiens, UniProt Q00534); assay: SelectScreen Kinase Profiling, CDK6; assay type: biochemical
# Method in brief: as §1
# [1] = system: primary leukemia cells from chronic lymphocytic leukemia patients; assay: CD20-mediated ADCC with rituximab on primary CLL cells; assay type: cell-based, human
# Method in brief: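 Primary CLL cells and autologous PBMCs from patients were cultured 48 h with rituximab (10 μg/ml) plus CDK8/19 inhibitor or vehicle. Leukemia-cell depletion was counted by flow cytometry against PKH26 reference microbeads and normalised to the mean of DMSO controls (n=5). The no-NK arm used CLL cells pretreated 48 h with vehicle or inhibitor, then 4 h with vehicle or rituximab. Cell death was read by flow cytometry (n=4).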
# CDK4 = CDK4 (Homo sapiens, UniProt P11802); assay: SelectScreen Kinase Profiling, CDK4; assay type: biochemical
# Method in brief: as §1
# EMT6 cells = assay: Viability assay, EMT6; assay type: cell-based, mouse
# Method in brief: (§2)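 Mouse tumour cells were plated in 96-well plates with CDK8/19 inhibitor over a concentration range, with 72 h or 120 h timing depending on the growth of each line. Cells were held at 37°C, humidified, 5% CO2. Viability was read by CellTiter-Glo luminescence or AlamarBlue, and curves were fitted by iterative sigmoidal analysis.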
# CDK9 = CDK9 (Homo sapiens, UniProt P50750); assay: SelectScreen Kinase Profiling, CDK9; assay type: biochemical
# Method in brief: as §1
# CDK7 = CDK7 (Homo sapiens, UniProt P50613); assay: SelectScreen Kinase Profiling, CDK7; assay type: biochemical
# Method in brief: as §1
# [2] = system: granzyme B-positive murine spleen-derived NK cells; assay: Modulation of granzyme B in mouse splenocytes; assay type: cell-based; conditions: murine spleen-derived NK cells activated with IL-15 in vitro; 150 nmol/l, 44 h
# Method in brief: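 Cells received 2.5 ng/ml IL-15, 150 nmol/l test compound, or both, for 44 h at 37°C and 5% CO2. Protein transport inhibitor was present for the last 4 h. Cells were stained for CD3ε, NK1.1 and intracellular granzyme B after fix/perm and gated viable CD3−NK1.1+GZMB+ (3–6 mice per group).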
# Metabolic stability = assay type: in vitro ADME; conditions: compared with Compound 2
# Method in brief: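 Test compound was incubated with cryopreserved hepatocytes, and compound depletion was quantified over 240 min by LC/MS/MS. In vivo hepatic clearance was predicted from depletion using the well-stirred model.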
# MC-38 cells = assay: Viability assay, MC-38; assay type: cell-based, mouse
# Method in brief: as §2
# Mouse pharmacokinetics = assay type: in vivo; conditions: mice
# Method in brief: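 C57BL/6 mice (n=3 per group) were given test compound orally at 25 mg/kg or intravenously at 1 mg/kg. Plasma concentrations were measured by LC-MS at set time points after dosing.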
# [3] = system: perforin secretion from NK92MI cells; assay: Perforin release assay; assay type: cell-based, human; conditions: 24 h, ELISA
# Method in brief: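 NK92MI cells were seeded at 40.000 cells/well with test compound over a concentration range and held 24 h at 37°C, humidified, 5% CO2. IL-15 (50 ng/ml) served as positive control. Secreted perforin in supernatants was quantified by ELISA.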
# CDK1 = CDK1 (Homo sapiens, UniProt P06493); assay: SelectScreen Kinase Profiling, CDK1; assay type: biochemical
# Method in brief: as §1
# B16-F10-luc2 melanoma = assay: In vivo efficacy, B16-F10-luc2 syngeneic melanoma model; conditions: 10 mg/kg daily oral
# Method in brief: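 Female C57BL/6N mice received 100 thousand B16-F10-luc2 cells intravenously. They were randomized by body weight on day 5, 10 mice per group, then dosed orally once daily. Tumor burden was read as average radiance by luciferase in vivo imaging, alongside survival and body weight. TGI = [1-((treated(final) – treated(Day1))/(control(final) – control(Day1)))] * 100%.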
# B16-F10 cells = assay: Viability assay, B16-F10; assay type: cell-based, mouse
# Method in brief: as §2
# [4] = system: STAT1^S727 phosphorylation; assay type: in vivo, mouse; conditions: daily oral dose of 10 mg/kg, for at least 6 h
# CDK1, sequence (P06493 whole entry): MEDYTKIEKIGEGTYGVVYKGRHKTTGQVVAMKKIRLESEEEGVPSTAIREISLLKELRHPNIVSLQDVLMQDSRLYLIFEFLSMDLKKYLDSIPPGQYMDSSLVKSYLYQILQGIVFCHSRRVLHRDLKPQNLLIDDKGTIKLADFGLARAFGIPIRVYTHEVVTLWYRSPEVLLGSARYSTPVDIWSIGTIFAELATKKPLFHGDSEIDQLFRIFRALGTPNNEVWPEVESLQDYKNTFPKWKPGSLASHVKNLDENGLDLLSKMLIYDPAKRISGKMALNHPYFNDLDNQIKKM
# CDK1, sequence (P14635 whole entry partner): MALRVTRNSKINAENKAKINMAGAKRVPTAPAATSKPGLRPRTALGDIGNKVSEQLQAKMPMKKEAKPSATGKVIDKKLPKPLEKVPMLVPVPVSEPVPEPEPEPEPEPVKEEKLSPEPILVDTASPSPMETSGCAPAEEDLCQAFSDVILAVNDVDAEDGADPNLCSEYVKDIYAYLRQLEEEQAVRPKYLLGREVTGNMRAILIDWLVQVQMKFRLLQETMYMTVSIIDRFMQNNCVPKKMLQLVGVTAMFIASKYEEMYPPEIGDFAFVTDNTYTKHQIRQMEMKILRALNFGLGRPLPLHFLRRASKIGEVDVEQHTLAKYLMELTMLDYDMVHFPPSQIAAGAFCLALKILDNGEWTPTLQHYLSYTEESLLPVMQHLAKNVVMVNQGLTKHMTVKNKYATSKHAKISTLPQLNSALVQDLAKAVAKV
# CDK7, sequence (P50613 whole entry): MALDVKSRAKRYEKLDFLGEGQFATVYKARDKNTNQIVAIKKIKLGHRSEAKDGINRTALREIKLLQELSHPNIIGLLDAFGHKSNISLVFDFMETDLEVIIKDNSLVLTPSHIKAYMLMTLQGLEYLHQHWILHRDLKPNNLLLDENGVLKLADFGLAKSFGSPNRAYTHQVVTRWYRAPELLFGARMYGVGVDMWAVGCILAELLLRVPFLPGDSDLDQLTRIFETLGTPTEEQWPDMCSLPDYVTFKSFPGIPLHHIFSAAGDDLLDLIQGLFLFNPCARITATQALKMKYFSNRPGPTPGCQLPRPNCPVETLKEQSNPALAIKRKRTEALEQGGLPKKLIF
# CDK7, sequence (P51946 whole entry partner): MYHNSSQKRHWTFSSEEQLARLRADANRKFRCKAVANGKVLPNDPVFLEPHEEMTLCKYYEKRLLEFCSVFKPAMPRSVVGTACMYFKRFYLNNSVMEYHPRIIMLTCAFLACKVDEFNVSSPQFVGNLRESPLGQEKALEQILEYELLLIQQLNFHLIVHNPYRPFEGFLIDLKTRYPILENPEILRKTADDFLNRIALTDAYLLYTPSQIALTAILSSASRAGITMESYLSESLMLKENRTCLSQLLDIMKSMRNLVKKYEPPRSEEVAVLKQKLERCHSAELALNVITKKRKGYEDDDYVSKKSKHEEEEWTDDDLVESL
# CDK7, sequence (P51948 whole entry partner): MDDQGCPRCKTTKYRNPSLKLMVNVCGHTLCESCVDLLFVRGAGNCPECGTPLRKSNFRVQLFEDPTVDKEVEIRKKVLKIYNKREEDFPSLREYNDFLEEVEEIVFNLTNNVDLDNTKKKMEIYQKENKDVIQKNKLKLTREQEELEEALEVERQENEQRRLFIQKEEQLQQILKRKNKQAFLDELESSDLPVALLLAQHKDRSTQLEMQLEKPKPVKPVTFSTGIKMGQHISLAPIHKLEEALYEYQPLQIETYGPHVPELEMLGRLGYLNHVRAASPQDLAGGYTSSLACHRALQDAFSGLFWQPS
# CDK9, sequence (P50750 whole entry): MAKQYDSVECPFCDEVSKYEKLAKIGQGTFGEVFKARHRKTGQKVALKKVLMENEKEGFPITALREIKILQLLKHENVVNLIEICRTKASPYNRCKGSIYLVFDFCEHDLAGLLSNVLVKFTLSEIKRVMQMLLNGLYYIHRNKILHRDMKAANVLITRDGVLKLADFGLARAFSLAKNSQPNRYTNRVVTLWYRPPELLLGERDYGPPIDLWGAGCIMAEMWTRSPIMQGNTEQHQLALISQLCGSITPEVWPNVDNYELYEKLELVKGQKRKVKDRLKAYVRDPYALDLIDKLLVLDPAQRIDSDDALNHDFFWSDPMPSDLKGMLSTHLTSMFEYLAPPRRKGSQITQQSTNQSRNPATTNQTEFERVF
# CDK9, sequence (O60563 whole entry partner): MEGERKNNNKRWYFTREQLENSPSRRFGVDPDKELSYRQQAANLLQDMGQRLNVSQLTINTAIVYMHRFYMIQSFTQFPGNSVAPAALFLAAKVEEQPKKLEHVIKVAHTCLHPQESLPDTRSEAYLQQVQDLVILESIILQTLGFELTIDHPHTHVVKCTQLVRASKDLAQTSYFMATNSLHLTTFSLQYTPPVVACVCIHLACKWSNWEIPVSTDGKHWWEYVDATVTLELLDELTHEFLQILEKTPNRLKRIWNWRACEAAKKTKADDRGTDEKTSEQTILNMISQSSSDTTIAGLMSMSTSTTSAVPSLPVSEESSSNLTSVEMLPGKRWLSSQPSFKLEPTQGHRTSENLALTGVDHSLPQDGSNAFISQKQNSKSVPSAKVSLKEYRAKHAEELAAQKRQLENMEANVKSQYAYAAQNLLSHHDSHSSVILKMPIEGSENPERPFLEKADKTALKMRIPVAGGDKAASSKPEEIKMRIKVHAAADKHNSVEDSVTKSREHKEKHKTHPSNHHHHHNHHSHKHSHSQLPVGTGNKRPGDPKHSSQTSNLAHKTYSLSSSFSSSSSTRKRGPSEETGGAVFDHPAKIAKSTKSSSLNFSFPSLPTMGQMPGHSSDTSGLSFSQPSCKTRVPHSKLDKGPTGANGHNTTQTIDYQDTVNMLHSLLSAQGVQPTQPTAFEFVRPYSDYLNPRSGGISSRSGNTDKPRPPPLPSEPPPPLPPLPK
# CDK6, sequence (Q00534 whole entry): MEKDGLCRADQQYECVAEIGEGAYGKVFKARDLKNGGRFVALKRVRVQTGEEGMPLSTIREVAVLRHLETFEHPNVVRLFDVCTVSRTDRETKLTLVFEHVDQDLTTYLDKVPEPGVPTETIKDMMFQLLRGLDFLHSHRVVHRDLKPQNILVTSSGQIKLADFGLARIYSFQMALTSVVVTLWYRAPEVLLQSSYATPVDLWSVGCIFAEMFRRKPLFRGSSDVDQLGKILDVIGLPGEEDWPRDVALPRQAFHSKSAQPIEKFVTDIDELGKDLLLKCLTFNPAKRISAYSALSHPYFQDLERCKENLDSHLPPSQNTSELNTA
# CDK6, sequence (P24385 whole entry partner): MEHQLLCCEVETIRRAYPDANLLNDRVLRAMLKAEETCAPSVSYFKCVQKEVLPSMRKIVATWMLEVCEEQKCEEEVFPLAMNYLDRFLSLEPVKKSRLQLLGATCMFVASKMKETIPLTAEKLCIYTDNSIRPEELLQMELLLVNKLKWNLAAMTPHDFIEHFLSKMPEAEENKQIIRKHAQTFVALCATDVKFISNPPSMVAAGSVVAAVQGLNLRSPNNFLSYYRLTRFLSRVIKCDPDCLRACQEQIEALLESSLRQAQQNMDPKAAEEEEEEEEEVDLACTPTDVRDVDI
# CDK4, sequence (P11802 whole entry): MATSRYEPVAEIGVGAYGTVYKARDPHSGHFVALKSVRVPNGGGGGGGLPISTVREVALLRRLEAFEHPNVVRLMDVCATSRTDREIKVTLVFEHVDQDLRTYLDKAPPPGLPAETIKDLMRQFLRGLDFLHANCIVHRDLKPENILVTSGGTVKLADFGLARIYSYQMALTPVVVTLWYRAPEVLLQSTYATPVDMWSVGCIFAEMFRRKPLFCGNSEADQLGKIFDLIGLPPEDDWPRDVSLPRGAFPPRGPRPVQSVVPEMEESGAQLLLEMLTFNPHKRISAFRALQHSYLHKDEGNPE
# CDK4, sequence (P24385 whole entry partner): as the sequence (P24385 whole entry partner) above
# CDK19, sequence (Q9BWU1 whole entry): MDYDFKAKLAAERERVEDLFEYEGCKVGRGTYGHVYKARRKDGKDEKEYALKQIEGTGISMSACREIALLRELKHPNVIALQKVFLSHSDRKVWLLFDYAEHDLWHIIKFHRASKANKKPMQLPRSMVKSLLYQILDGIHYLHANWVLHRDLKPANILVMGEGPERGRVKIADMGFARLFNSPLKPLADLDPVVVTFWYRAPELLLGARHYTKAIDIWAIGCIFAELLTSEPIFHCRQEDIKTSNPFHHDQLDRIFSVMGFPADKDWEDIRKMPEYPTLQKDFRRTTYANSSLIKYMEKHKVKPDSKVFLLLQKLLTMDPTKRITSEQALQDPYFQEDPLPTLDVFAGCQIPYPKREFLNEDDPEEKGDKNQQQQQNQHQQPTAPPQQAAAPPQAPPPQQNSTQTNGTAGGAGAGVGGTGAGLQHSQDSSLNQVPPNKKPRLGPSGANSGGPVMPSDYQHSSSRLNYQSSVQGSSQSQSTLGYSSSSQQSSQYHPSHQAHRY
compound,measurement,setting,value
CN(C)C(=O)Cn1cc(-c2ccc(-c3cncc4ccccc34)cc2)cn1 [BI-1347],inhibition of CDK2,CDK2,no inhibition
same,"CR [@ end of study, number of mice]",MC38 tumors,0/5
same,"Response [@ d20, number of mice]",MC38 tumors,2/5
same,IC50,CDK19,< 1000 nM
same,median survival,EMT6 tumors; 5 days on / 5 days off intermittent scheduling,26 days
same,median survival,"EMT6 tumors; daily oral 10 mg/kg, control 22 days",22.5 days
same,inhibition of CDK6,CDK6,no inhibition
same,ADCC mediated depletion of primary leukemia cells by rituximab,"[1]; in presence of PBMCs, 48 h",enhances
same,enhanced ADCC effect in absence of NK cells,"[1]; purified CLL cells with rituximab, no NK cells",not observed
same,inhibition of CDK4,CDK4,no inhibition
same,in vitro sensitivity,EMT6 cells,resistant
same,inhibition of CDK9,CDK9,no inhibition
same,inhibition of CDK7,CDK7,no inhibition
same,increase of the proportion of granzyme B-positive NK cells,[2],approximately 4 fold
same,metabolic stability in vitro and in vivo,Metabolic stability,higher metabolic stability
same,in vitro sensitivity,MC-38 cells,resistant
same,exposure and bioavailability (F) after p.o. dosing,Mouse pharmacokinetics,Excellent exposure and bioavailability
same,plasma concentration 24 h after dosing relative to the CDK8 IC50,Mouse pharmacokinetics; 25 mg/kg p.o.,around 100 fold
same,clearance,Mouse pharmacokinetics; i.v. administration,14 % QH
same,perforin levels in the supernatant,[3],increased perforin levels
same,inhibition of CDK1,CDK1,no inhibition
same,median survival advantage compared to vehicle-treated animals,B16-F10-luc2 melanoma,4 days
same,tolerability (body weight),B16-F10-luc2 melanoma,well tolerated with minimal effect on body weight
same,tumor growth inhibition (TGI),B16-F10-luc2 melanoma; day 23,94%
same,tumor growth inhibition (TGI),B16-F10-luc2 melanoma; day 29,88%
same,mice surviving until day 42,B16-F10-luc2 melanoma; all control mice sacrificed by day 32,2/10
same,in vitro sensitivity,B16-F10 cells,resistant
same,reduction of phosphorylation of STAT1^S727,[4],60%

# — PMC7661742 (Molecular cancer therapeutics, 2020)
